From PMC10883374 (Science Advances, 2022)
Numbering of substitutions follows the chain as printed.

Assays:
[1] = biological target: T1, D202A hSAMTOR interaction with GATOR1-KICSTOR (Homo sapiens, UniProt Q1RMZ1, D202A); test: Co-IP of Flag-hSAMTOR-D202A with HA-Nprl3 and Myc-Kaptin with or without SAM; type: biochemical; conditions: HEK 293T cell lysates, 0.5 mM SAM
T1 sequence (Q1RMZ1 1-405 D202A): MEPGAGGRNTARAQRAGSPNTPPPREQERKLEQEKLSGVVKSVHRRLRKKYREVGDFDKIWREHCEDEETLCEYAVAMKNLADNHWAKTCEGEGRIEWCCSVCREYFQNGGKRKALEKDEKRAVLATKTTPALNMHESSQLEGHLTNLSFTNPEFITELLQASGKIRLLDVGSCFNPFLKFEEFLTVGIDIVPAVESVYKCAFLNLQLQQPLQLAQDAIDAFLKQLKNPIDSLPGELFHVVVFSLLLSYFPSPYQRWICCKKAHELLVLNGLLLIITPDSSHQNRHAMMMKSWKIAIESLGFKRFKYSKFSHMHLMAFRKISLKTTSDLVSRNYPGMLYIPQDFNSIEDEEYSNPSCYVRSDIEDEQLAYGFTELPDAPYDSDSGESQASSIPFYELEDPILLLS

[2] = biological target: dSAMTOR (WT, full-length) (Drosophila melanogaster, UniProt Q9W138); test: ITC ligand binding, WT dSAMTOR
Method in brief: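 Full-length dSAMTOR was expressed as His6-SUMO fusion in E. coli BL21 (DE3), Ni-NTA purified, tag-cleaved, then gel-filtered into 10 mM Hepes pH 7.5, 150 mM NaCl, 1 mM DTT. ITC ran at 25°C: 20 × 2 µl injections of 1 mM SAM or SAH into 0.2 mM protein, discarding an initial 0.8 µl injection, with a buffer background titration. Single-site nonlinear least-squares fit gave ΔH, n and Kd.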

[3] = biological target: T2, R95A hSAMTOR interaction with GATOR1-KICSTOR (Homo sapiens, UniProt Q1RMZ1, R95A); test: Co-IP of Flag-hSAMTOR-R95A with HA-Nprl3 and Myc-Kaptin with or without SAM; type: biochemical; conditions: HEK 293T cell lysates, 0.5 mM SAM
T2 sequence (Q1RMZ1 1-405 R95A): T1 sequence (Q1RMZ1 1-405 D202A) with R95A, A202D

[4] = biological target: N-terminal truncated dSAMTOR (Δ1-64) (Drosophila melanogaster, UniProt Q9W138); test: ITC ligand binding, Δ1-64 dSAMTOR
Method in brief: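 Tag-free dSAMTOR, expressed as His6-SUMO fusion in E. coli BL21(DE3), purified by Ni-NTA and gel filtration into 10 mM Hepes pH 7.5, 150 mM NaCl, 1 mM DTT. At 25°C, 1 mM SAM or SAH was titrated into 0.2 mM protein over 20 injections, with a background titration into buffer. Single-site fit gave Kd, ΔH and n; ΔG and ΔS were calculated. Runs: three for measurable binding, two for undetectable binding.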

Chain of dSAMTOR (WT, full-length) (Q9W138 whole entry, the tested form may be a part): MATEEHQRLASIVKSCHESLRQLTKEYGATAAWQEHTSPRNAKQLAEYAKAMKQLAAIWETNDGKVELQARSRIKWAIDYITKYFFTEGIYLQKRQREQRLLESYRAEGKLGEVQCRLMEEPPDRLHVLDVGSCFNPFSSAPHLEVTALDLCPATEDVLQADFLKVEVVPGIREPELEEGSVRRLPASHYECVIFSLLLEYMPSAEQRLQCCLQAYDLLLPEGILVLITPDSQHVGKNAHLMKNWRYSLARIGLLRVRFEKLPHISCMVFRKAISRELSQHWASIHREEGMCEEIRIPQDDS
Chain of N-terminal truncated dSAMTOR (Δ1-64) (Q9W138 65-302, stated change not applied): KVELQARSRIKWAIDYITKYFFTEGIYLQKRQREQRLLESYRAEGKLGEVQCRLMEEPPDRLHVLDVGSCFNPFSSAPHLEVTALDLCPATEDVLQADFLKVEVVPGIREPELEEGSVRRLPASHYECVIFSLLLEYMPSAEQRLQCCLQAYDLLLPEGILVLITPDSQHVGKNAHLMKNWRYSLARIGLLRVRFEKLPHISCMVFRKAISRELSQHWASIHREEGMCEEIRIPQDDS

`C[S+](CC[C@H](N)C(=O)[O-])C[C@H]1O[C@@H](n2cnc3c(N)ncnc32)[C@H](O)[C@@H]1O` (stereo partly shown) [SAM, S-adenosylmethionine] was tested, and the “effect of SAM on interaction of hSAMTOR with GATOR1-KICSTOR (co-IP)” value [1] was “comparable interactions with GATOR1 and KICSTOR in both the absence and presence of SAM”, the Kd [2] was 10.7 ± 0.88 µM and the TΔS ([2]; ITC, 25°C, WT dSAMTOR) was 4.66 kcal/mol. The n value ([2]; ITC, 25°C, WT dSAMTOR) was 0.75 ± 0.08, the ΔH ([2]; ITC, 25°C, WT dSAMTOR) was -2.12 ± 0.05 kcal/mol and the “effect of SAM on interaction of hSAMTOR with GATOR1-KICSTOR (co-IP)” value [3] was “comparable interactions with GATOR1 and KICSTOR in both the absence and presence of SAM”. For the same compound, the Kd [4] was 6.78 ± 0.75 µM, the TΔS ([4]; ITC, 25°C, Δ1-64 dSAMTOR) was 5.89 kcal/mol and the n value ([4]; ITC, 25°C, Δ1-64 dSAMTOR) was 0.91 ± 0.01. The ΔH ([4]; ITC, 25°C, Δ1-64 dSAMTOR) was -1.16 ± 0.01 kcal/mol.
